IC50 and Ratio IC50 data for 16 molecules are collected here from ChEMBL document CHEMBL1144528, “Synthesis of 8-thiabicyclo[3.2.1]octanes and their binding affinity for the dopamine and serotonin transporters” (Bioorg Med Chem, 2007).

Test [1] deals with Sodium-dependent serotonin transporter (Macaca mulatta, UniProt Q9MYX0). The experiment in a line: Displacement of [3H]citalopram from SERT in rhesus monkey caudate-putamen. Type of test: tissue-based. In outline: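 Caudate-putamen membranes from rhesus or cynomolgus monkey (4 mg original wet weight/mL) in 50 mM Tris·HCl pH 7.4 with 100 mM NaCl. Incubated with 1 nM [3H]citalopram and a range of test drug concentrations for 2 h at 0-4 °C. Filtered over glass fibre filters pre-soaked in 0.1% polyethyleneimine, then scintillation counted. IC50 is the mean of ≥2 independent experiments in different brains, each in triplicate.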
Background: Displacement assays read how much labelled ligand stays bound in the presence of the test substance.

Another test is filed under the species Macaca mulatta. The experiment in a line: Selectivity for rhesus monkey DAT over rhesus monkey SERT. The method, boiled down:
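Ratio of SERT IC50 ([3H]citalopram binding) to DAT IC50 ([3H]WIN35,428 binding), both measured in monkey caudate-putamen membranes.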

For the next test, the target named is Transporter (Macaca mulatta, UniProt Q7JHP9). The experiment in a line: Displacement of [3H]WIN-35428 from DAT in rhesus monkey caudate-putamen. Type of test: tissue-based. The method, boiled down: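 Rhesus or cynomolgus caudate-putamen membranes (4 mg original wet weight/mL) in 50 mM Tris·HCl pH 7.4, 100 mM NaCl. Incubated 2 h at 0-4 °C with 0.3 nM [3H]WIN35,428 and a range of drug concentrations. Filtered on 0.1% BSA-soaked glass fibre filters and scintillation counted. Nonspecific binding defined with 30 μM (-)-cocaine. IC50 is the mean of ≥2 experiments in different brains, each in triplicate.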
Chain of Transporter (Q7JHP9 whole entry): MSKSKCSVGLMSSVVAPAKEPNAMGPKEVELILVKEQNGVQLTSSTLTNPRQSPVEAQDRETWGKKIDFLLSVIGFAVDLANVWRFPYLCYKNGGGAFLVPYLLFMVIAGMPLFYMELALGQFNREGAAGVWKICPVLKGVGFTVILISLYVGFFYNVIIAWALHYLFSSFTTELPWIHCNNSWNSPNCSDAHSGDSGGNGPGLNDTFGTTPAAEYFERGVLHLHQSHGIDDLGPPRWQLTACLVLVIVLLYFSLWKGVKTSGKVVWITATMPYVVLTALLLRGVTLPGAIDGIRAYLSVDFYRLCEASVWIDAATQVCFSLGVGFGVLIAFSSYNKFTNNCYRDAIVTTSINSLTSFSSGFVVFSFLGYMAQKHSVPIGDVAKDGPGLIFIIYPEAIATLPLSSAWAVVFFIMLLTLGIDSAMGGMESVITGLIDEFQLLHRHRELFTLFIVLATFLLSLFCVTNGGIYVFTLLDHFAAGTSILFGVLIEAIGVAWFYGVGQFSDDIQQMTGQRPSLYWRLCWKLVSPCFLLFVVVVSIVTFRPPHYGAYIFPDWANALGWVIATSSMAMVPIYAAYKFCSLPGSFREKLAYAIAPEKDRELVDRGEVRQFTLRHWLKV

Chain of Sodium-dependent serotonin transporter (Q9MYX0 whole entry): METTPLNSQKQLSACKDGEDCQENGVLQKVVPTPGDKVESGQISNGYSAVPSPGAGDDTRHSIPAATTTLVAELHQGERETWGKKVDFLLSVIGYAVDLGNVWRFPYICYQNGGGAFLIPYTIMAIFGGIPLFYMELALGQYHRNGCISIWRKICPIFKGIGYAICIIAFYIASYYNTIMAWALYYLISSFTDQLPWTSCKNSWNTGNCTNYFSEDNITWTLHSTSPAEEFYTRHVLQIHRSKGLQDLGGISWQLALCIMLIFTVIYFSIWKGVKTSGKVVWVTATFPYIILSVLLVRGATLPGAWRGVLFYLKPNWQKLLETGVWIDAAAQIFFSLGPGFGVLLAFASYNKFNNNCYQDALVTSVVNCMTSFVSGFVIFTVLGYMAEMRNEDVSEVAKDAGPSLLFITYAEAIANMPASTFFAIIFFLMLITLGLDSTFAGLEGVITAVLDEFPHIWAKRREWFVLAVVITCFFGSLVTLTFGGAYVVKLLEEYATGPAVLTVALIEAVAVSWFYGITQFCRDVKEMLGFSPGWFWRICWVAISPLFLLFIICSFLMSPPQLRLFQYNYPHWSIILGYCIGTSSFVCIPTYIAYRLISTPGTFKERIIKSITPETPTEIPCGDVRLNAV

Consider `COC(=O)[C@@H]1C2CCC(C[C@H]1c1ccc(F)c(Cl)c1)S2` (stereo partly drawn), for which the IC50 – broadly, the concentration that gives 50% inhibition – in test [1] was determined as 480 nM; on Transporter, 7.1 nM. In addition, the Ratio IC50 in the test filed under Macaca mulatta turned out to be 68.

Turning to `COC(=O)C1=C(c2ccc(Cl)c(Cl)c2)CC2CCC1C2` (stereo not drawn), the IC50 in test [1] came to 5160 nM; at Transporter, 7.1 nM. Further, the Ratio IC50 in the test filed under Macaca mulatta is 727.

Regarding `COC(=O)[C@@H]1C2CCC(C[C@H]1c1ccc(Cl)c(F)c1)S2` (stereo partly drawn), the values for the IC50 (in test [1]; at Transporter) were 702 nM and 7 nM, respectively. Also, the Ratio IC50 in the test filed under Macaca mulatta is 100.

As for `COC(=O)[C@@H]1[C@H]2[C@H](O)CC(C[C@@H]1c1ccc(Cl)c(Cl)c1)N2C`, the results for the half-maximal inhibitory concentration (IC50) (in test [1]; on Transporter) were 15 nM and 0.3 nM, respectively. Moreover, in the test listed under Macaca mulatta, the Ratio IC50 is 50.

Turning to `COC(=O)[C@@H]1C2CCC(C[C@H]1c1ccc(Cl)c(Cl)c1)O2` (stereo partly drawn), the results for the IC50 (in test [1]; at Transporter) were 64.5 nM and 3.1 nM, respectively. Moreover, the Ratio IC50 in the test filed under Macaca mulatta was 21.

In the case of `COC(=O)C1=C(c2ccc(Br)cc2)CC2CCC1S2` (stereo not drawn), the IC50 in test [1] was > 25000 nM; at Transporter it was 9.1 nM. In addition, the Ratio IC50 in the test listed under Macaca mulatta is > 2750.

For `COC(=O)[C@@H]1C2CCC(C[C@@H]1c1ccc(I)cc1)S2` (stereo partly drawn), the IC50 in test [1] is 10 nM; on Transporter, 14 nM. Further, the Ratio IC50 in the test listed under Macaca mulatta worked out at 0.7.

Consider `COC(=O)[C@@H]1C2CCC(C[C@H]1c1ccc(F)c(Cl)c1)[S+]2[O-]` (stereo partly drawn), for which the IC50 in test [1] is > 31000 nM; on Transporter it was 23 nM. In addition, the Ratio IC50 in the test listed under Macaca mulatta is > 1350.

Consider `COC(=O)[C@H]1[C@@H](c2ccc(Cl)c(Cl)c2)CC2CC[C@H]1N2C`, for which the IC50 in test [1] was 2.5 nM; on Transporter, 1.1 nM. Also, in the test listed under Macaca mulatta, the Ratio IC50 is 2.2.

On to `COC(=O)[C@@H]1C2CCC(C[C@@H]1c1ccc(F)c(Cl)c1)S2` (stereo partly drawn), for which the IC50 in test [1] was 370 nM; on Transporter, 6.7 nM. Further, in the test filed under Macaca mulatta, the Ratio IC50 stood at 55.

As for `COC(=O)[C@@H]1C2CCC(C[C@H]1c1ccc(Cl)c(Cl)c1)S2` (stereo partly drawn), the IC50 turned out to be 99 nM in test [1] and 6.9 nM at Transporter. For the same molecule, the Ratio IC50 in the test listed under Macaca mulatta was 14.

With `COC(=O)C1=C(c2ccc(Cl)c(F)c2)CC2CCC1S2` (stereo not drawn), the IC50 in test [1] was > 50000 nM; on Transporter, 10 nM. Moreover, the Ratio IC50 in the test listed under Macaca mulatta is > 5000.

Turning to `COC(=O)[C@@H]1[C@@H]2CCC(C[C@@H]1c1ccc(Cl)c(Cl)c1)S2`, the figures for the IC50 (in test [1]; on Transporter) were 90 nM and 22 nM, respectively. Moreover, in the test listed under Macaca mulatta, the Ratio IC50 came out at 4.

Turning to `COC(=O)[C@@H]1C2CCC(C[C@H]1c1ccc(Br)cc1)S2` (stereo partly drawn), the IC50 came out at 342 nM in test [1] and 6 nM on Transporter. Moreover, the Ratio IC50 in the test listed under Macaca mulatta was found to be 57.

In the case of `COC(=O)[C@@H]1C2CCC(C[C@H]1c1ccc(Cl)cc1)S2` (stereo partly drawn), the IC50 in test [1] worked out at 1000 nM; at Transporter, 11 nM. The Ratio IC50 in the test listed under Macaca mulatta is > 91.

Take `COC(=O)[C@@H]1C2CCC(C[C@H]1c1ccc(F)c(F)c1)[S+]2[O-]` (stereo partly drawn): the IC50 is > 69000 nM in test [1] and 89 nM at Transporter. Besides, the Ratio IC50 in the test filed under Macaca mulatta is > 775.
